Laboratory results: article PMC2808126 (Molecular cancer therapeutics, 2009)
Like-named read-outs stand apart in the source and are kept apart here.

Assays:
PC3 cells = test: ATP viability assay; format: cell-based; conditions: Homo sapiens, PC-3, 72 h, read-out: approximate IC50, cell viability
How it was run: (§1)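 Lines kept in RPMI 1640 with 10% FBS, except LAPC-4 in Iscove's medium with 5% FBS. About 1,000 cells/well plated in 384-well plates in 1% serum. Test compound added next day at increasing concentrations. For 22Rv1, agents given alone or combined for 48 h, or taxanes for 72 h. Other lines treated 72 h. ATPlite luminescence read, replicate wells averaged, approximate IC50 estimated.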

22Rv1 cells [1] = test: ATP viability assay; format: cell-based; conditions: Homo sapiens; for IC50: 22Rv1, 72 h, read-out: approximate IC50, cell viability (taxanes)
How it was run: as §1

22Rv1 cells [2] = test: Cell cycle analysis by flow cytometry; format: cell-based, human; conditions: 24 hours, untreated 60%
22Rv1-T cells [3] = test: Caspase-3 fluorometric protease assay; format: cell-based, human
LNCaP cells = test: ATP viability assay; format: cell-based; conditions: Homo sapiens, 72 h, read-out: approximate IC50, cell viability
How it was run: as §1

[4] = test system: phospho-p21^Thr145 in C4-2B cells; test: Western blot of phospho-p21 Thr145; format: cell-based, human; conditions: 5 hour treatment
How it was run: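 C4-2B cells, kept in RPMI 1640 with 10% FBS, treated 5 h with increasing concentrations of test compound. Western blot probed for phospho-p21 Thr145 and total p21, with β-actin as loading control.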

22Rv1 cells [5] = test: Caspase-3 fluorometric protease assay; format: cell-based, human; conditions: 22Rv1, increasing concentrations, 24 hours
How it was run: (§2)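 Cells held overnight in 1% serum, then exposed to increasing concentrations of test compound for 24 h. Apoptosis measured as caspase-3 activity with a fluorometric protease assay kit. Activity expressed relative to untreated samples.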

[6] = test system: phosphorylated Bad^Ser112 in C4-2B cells; test: Western blot of phospho-Bad Ser112; format: cell-based, human; conditions: increasing doses, 5 hours
How it was run: (§3)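 Cells (22Rv1, C4-2B or the paclitaxel-resistant 22Rv1 subline) treated with increasing doses of test compound for 5 h. Lysates immunoblotted for phospho-Bad Ser112 and total Bad, with β-actin as loading control.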

DU145 cells = test: ATP viability assay; format: cell-based; conditions: Homo sapiens, DU-145, 72 h, read-out: approximate IC50, cell viability
How it was run: as §1

[7] = test system: MDR1 mRNA in 22Rv1-T cells; test: Quantitative real-time RT-PCR of MDR1; format: cell-based, human; conditions: 22Rv1-T (Supplementary Fig. 3b)
[8] = test system: phospho-p21^Thr145 in 22Rv1 cells; test: Western blot of phospho-p21 Thr145; format: cell-based, human
C4-2B cells [9] = test: Cell cycle analysis by flow cytometry; format: cell-based, human; conditions: 24 hours, untreated 72%
22Rv1-T cells [10] = test: ATP viability assay; format: cell-based, human; conditions: for cell viability response: 22Rv1-T, time course to 72 hours; for IC50: Homo sapiens, 72 h
How it was run: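 Paclitaxel-resistant 22Rv1 subline made by serial passage over about 4 months in rising paclitaxel (0-400ng/ml), then maintained in 5ng/ml paclitaxel. About 1,000 cells/well plated in 1% serum in 384-well plates. Next day, taxanes or test compound added alone, or combined with paclitaxel, for up to 72 h. ATPlite luminescence read, replicate wells averaged.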

22Rv1-Pim1 cells [11] = test: ATP viability assay; format: cell-based, human; conditions: 72 hours
RWPE2-W99 cells = test: ATP viability assay; format: cell-based; conditions: Homo sapiens, Keratinocyte, 72 h, read-out: approximate IC50, cell viability
How it was run: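 RWPE2-W99 kept in Keratinocyte Serum Free Medium with bovine pituitary extract and human recombinant EGF. About 1,000 cells/well plated in 384-well plates in complete medium. Test compound added next day at increasing concentrations for 72 h. Viability read by ATPlite luminescence, replicate wells averaged, approximate IC50 estimated.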

C4-2B cells [12] = test: Caspase-3 fluorometric protease assay; format: cell-based, human; conditions: increasing concentrations, 24 hours
How it was run: as §2

22Rv1-Pim1 cells [13] = test: Caspase-3 fluorometric protease assay; format: cell-based; conditions: Homo sapiens, 22Rv1, read-out: fold induction of apoptosis (caspase-3) in 22Rv1-Pim1 compared to 22Rv1
[14] = test system: MDR1 activity in 22Rv1-T cells; test: Multidrug resistance assay; format: cell-based, human; conditions: 15 minutes; for fluorescent calcein retention (MDR1 efflux activity): single agent
[15] = test system: phosphorylated Bad^Ser112 in 22Rv1-T cells; test: Western blot of phospho-Bad Ser112; format: cell-based, human; conditions: 5 hours
How it was run: as §3

LAPC-4 cells = test: ATP viability assay; format: cell-based; conditions: Homo sapiens, LAPC4, 72 h, read-out: approximate IC50, cell viability
How it was run: as §1

[16] = test system: p-p21^Thr145 in 22Rv1-Pim1 cells; test: Western blot of phospho-p21 Thr145; format: cell-based, human; conditions: 22Rv1-Pim1, 1μM, 2 hours
C4-2B cells [17] = test: ATP viability assay; format: cell-based; conditions: Homo sapiens, 72 h, read-out: approximate IC50, cell viability
How it was run: as §1

[18] = test system: phosphorylated Bad^Ser112 in 22Rv1 cells; test: Western blot of phospho-Bad Ser112; format: cell-based, human; conditions: 22Rv1, increasing doses, 5 hours
How it was run: as §3

[19] = 22Rv1, 48 h, read-out: cell viability
[20] = read-out: IC50, cell viability (taxanes)

In the case of CN1CCC(CNc2ccc3ncc(-c4cccc(OC(F)(F)F)c4)n3n2)CC1 [SGI-1776], the IC50 (PC3 cells) is reported as roughly 3 µM, the viability at 2.5 µM (22Rv1 cells [1]; [19]) is reported as 63% and the “percentage of cells in the G1 phase” value (22Rv1 cells [2]; 22Rv1, 2.5μM) is reported as 70% ± 2.00. For the same compound, the “percentage of cells in the G1 phase” value (22Rv1 cells [2]; 22Rv1, 7.5μM) was 81% ± 1.17, the “increase of caspase-3 activity compared to untreated cells” value (22Rv1-T cells [3]; 2.5μM SGI-1776, 24 hours) was 1.42 fold and the “caspase-3 activity relative to untreated (100%)” value (22Rv1-T cells [3]; 2.5μM SGI-1776, 24 hours, ± 3) was 142%. For the same compound, the “increase of caspase-3 activity compared to untreated cells” value (22Rv1-T cells [3]; 2.5μM SGI-1776 combined with 50nM paclitaxel, 24 hours) was 2.7 fold, the “caspase-3 activity relative to untreated (100%)” value (22Rv1-T cells [3]; 2.5μM SGI-1776 combined with 50nM paclitaxel, 24 hours, ± 8, p<0.0001) was 269% and the IC50 (LNCaP cells) was roughly 5 µM. The “concentration of maximal inhibition of phospho-p21^Thr145” value [4] was 7.5 µM, the caspase-3 activity levels (22Rv1 cells [5]) was “dose-dependent increase” and the “phosphorylated Bad^Ser112 protein levels” value [6] was “dose-dependent decrease”. The IC50 (DU145 cells) was roughly 8 µM, the “MDR1 mRNA expression levels” value [7] was “did not alter” and the “effect on p-p21^Thr145 abundance” value ([8]; 22Rv1, 1μM, 2 hours) was “minimal, if any, effect”. The “concentration of maximal inhibition of phospho-p21^Thr145” value ([8]; 22Rv1, 5 hour treatment) was 5 µM, the “concentration at which significant decrease in p-p21^Thr145 was first observed” value ([8]; parental 22Rv1 (Fig. 3a)) was 2.5 to 5 µM and the “percentage of cells in the G1 phase” value (C4-2B cells [9]; 2.5μM) was 81% ± 1.24. The “percentage of cells in the G1 phase” value (C4-2B cells [9]; 7.5μM) was 95% ± 0.16, the cell viability response (22Rv1-T cells [10]; 2.5μM SGI-1776 alone) was “minimal response” and the IC50 (22Rv1-T cells [10]; read-out: approximate IC50, cell viability) was roughly 5 µM. The “reduction in IC50 in 22Rv1-Pim1 compared to 22Rv1, cell viability” value (22Rv1-Pim1 cells [11]) was roughly 3 fold, the IC50 (RWPE2-W99 cells) was roughly 9 µM and the caspase-3 activity levels (C4-2B cells [12]) was “dose-dependent increase”. For the same compound, the fold induction at 2.5 µM (22Rv1-Pim1 cells [13]) was 1.6, the “fluorescent calcein accumulation, combination” value ([14]; paclitaxel combined with SGI-1776) was “did not further enhance” and the “fluorescent calcein retention (MDR1 efflux activity)” value [14] was “dose-dependent increase”. For the same compound, the “concentration of maximal inhibition of phosphorylated Bad^Ser112” value [15] was 5 to 7.5 µM, the IC50 (LAPC-4 cells) was greater than 10 µM and the “effect on p-p21^Thr145 abundance” value [16] was “dramatic inhibition”. For the same compound, the IC50 (C4-2B cells [17]) was roughly 4 µM and the “phosphorylated Bad^Ser112 protein levels” value [18] was “dose-dependent decrease”.

With CC(=O)O[C@@]12CO[C@@H]1C[C@H](O)[C@@]1(C)C(=O)[C@H](O)C3=C(C)[C@@H](OC(=O)[C@H](O)[C@@H](NC(=O)OC(C)(C)C)c4ccccc4)C[C@@](O)([C@@H](OC(=O)c4ccccc4)[C@H]21)C3(C)C [docetaxel] the IC50 (22Rv1 cells [1]) was roughly 0.0025 µM and the IC50 (22Rv1-T cells [10]; [20]) was greater than 0.1 µM.

In the case of CC(=O)O[C@H]1C(=O)[C@@]2(C)[C@H]([C@H](OC(=O)c3ccccc3)[C@]3(O)C[C@H](OC(=O)[C@H](O)[C@@H](NC(=O)c4ccccc4)c4ccccc4)C(C)=C1C3(C)C)[C@]1(OC(C)=O)CO[C@@H]1C[C@@H]2O [paclitaxel], the viability at 0.0025 µM (22Rv1 cells [1]; [19]) is reported as 62.6%, the IC50 (22Rv1 cells [1]) is reported as roughly 0.0045 µM and the “change in caspase-3 levels” value (22Rv1-T cells [3]; increasing doses of paclitaxel alone, 24 hours) is reported as “lack of change”. For the same compound, the cell viability response (22Rv1-T cells [10]; 50nM paclitaxel alone) was “does not respond”, the IC50 (22Rv1-T cells [10]; [20]) was greater than 0.1 µM and the “fluorescent calcein retention (MDR1 efflux activity)” value [14] was “no different from the untreated cells”.
